# Assay outcomes from PubChem.
# Shown are actives, neighbours in structure and some others; about 2.3% of the full set was active somewhere.
# Rpn11 inh: Rpn11 (PSMD14) deubiquitinase inhibitors, primary screen, biochemical, fluorescence polarization, uHTS; 26S proteasome non-ATPase regulatory subunit 14 (Homo sapiens), O00487; human 26S proteasome, Ub4-pepOG fluorescence polarization; 20S core pre-blocked with epoxomicin; calls only at 20 µM; 0.59% of 360,000 active; AID 588493, 2011;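 active means inhibition at 20 µM, scaled to each plate's controls, above about 33%, limit read from the data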
# CSN inh: inhibitors of CSN-mediated cullin deneddylation, primary screen, biochemical, fluorescence polarization, uHTS | 0.38% of 360,000 active | inhibition, % at 12.5 µM | COP9 signalosome complex subunit 5 (Homo sapiens), Q92905 | Purified CSN, SCF-Nedd8-OG deneddylation;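 active means pattern-corrected inhibition above about 35%, with an unprinted fluorescence ratio check between 0.5 and 1.5, limit read from the data, passing the limit was not always enough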
#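 Test system: Human Csn5 produced in HEK293T cells | Compound: 12.5 µM single point | Times: 90 min, room temperature | Signal: Fluorescence polarization readout | Read-out basis: % inhibition of substrate cleavage by Csn5 | Controls: no-enzyme wells high, enzyme-with-substrate wells low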
# TPT1 inhibitor: Candida albicans TPT1 enzyme inhibitors, primary screen, biochemical, fluorescence polarization; 0.81% of 300,000 active; inhibition, % at 5 µM; recombinant caTPT1, FP RNA substrate dephosphorylation;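 active means inhibition above the mean of all tested compounds plus 3 SD, set per screening campaign, cut at about 24% in these data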
# CRFBP-R2 block: antagonists of CRF-BP/CRF-R2 complex, primary screen, cell-based, HEK293, calcium dye fluorescence, uHTS; CRF-induced calcium fluorescence; inhibition, % at 11.8 µM; 0.59% of 350,000 active; AID 588475, 2011;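 active means inhibition of the ligand-induced calcium signal above about 50% at the single tested concentration, limit read from the data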
# HNF4A DNA FP: change in binding of human HNF4A to DNA, primary screen, biochemical, fluorescence polarization, FITC-DNA | Hepatocyte nuclear factor 4-alpha (Homo sapiens), P41235 | 1 h | activity change, % at 10 µM | 0.3% of 360,000 active | AID 1224865, 2016; in the data active means activity change above about 30%, passing the limit was not always enough
# Target sequence (P41235 whole entry, looked up): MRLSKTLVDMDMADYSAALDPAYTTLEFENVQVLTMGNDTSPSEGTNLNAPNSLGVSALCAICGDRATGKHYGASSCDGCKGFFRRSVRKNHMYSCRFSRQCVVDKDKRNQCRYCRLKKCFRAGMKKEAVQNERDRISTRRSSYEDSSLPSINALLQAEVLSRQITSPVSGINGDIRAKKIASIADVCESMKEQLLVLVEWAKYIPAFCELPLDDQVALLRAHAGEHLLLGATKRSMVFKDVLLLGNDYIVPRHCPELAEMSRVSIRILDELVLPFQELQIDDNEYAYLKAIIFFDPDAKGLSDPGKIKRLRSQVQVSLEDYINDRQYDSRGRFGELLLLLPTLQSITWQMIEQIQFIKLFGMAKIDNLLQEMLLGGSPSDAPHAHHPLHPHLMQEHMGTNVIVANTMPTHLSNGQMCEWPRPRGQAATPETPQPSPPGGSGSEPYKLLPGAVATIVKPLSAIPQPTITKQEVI
# CRFBP-R2 agonist: agonists of CRF-BP/CRF-R2 complex, primary screen, cell-based, HEK293, calcium dye fluorescence, uHTS; activation, % at 13.2 µM; 0.46% of 350,000 active; CRF-binding protein / CRF receptor 2 complex (human); calcium dye fluorescence (FLIPR); percent of saturating CRF peptide response;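 active means activation of at least 50%, plus an integration ratio under a set limit after plate pattern correction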
# Rpn11 inh conf: Rpn11 (PSMD14) deubiquitinase inhibitors, confirmation, biochemical, fluorescence polarization, single concentration; shares compounds with Rpn11 inh; purified human 26S proteasome, Ub4-pepOG fluorescence polarization; proteasome pretreated with epoxomicin; inhibition, % at 20 µM; 29% of 1,900 active; AID 602318, 2012
# MMP-2 inh: MMP-2 enzyme inhibition, confirmation, counter-screen for RPN11 inhibitor project, biochemical, fluorescence, single concentration; inhibition, % at 20 µM; recombinant MMP-2, FRET peptide cleavage fluorescence; 4% of 1,900 active; AID 602330, 2012; shares compounds with Rpn11 inh;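 further: human MMP-2 activated beforehand with APMA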
# Thrombin FP: bovine thrombin protease inhibition, confirmation, counter-screen for Rpn11 inhibitor project, biochemical, fluorescence polarization, single concentration | shares compounds with Rpn11 inh | bovine thrombin cleavage of Ub4-pepOG | inhibition, % at 20 µM | 13% of 1,900 active;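 active means mean inhibition at least 40% at 20 µM, or signal 3 deviations below plate average, so some actives read negative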
# Numbers stand for hits; . = inactive; / = no result shown; + = active, no number. Unless noted, no stated cut-off is given here; in the data, active means inhibition above about 40%; inactive means the rest.
SMILES,Rpn11 inh,CSN inh,TPT1 inhibitor,CRFBP-R2 block,HNF4A DNA FP,CRFBP-R2 agonist,Rpn11 inh conf,MMP-2 inh,Thrombin FP
CC1=CC(=C(C#N)C#N)c2ccccc2N1C,+,.,.,.,.,.,125.2,.,55.7
O=c1oc2ccccc2nc1/C=C(O)/C=C/c1ccc(F)cc1,.,.,.,.,.,.,/,/,/
Oc1c(Cl)cc(Cl)c2cccnc12,+,.,/,.,.,.,.,.,.
CCOc1ccc(/C=C2/SC(=S)N(CCC(=O)Nc3ccc(C(=O)O)cc3)C2=O)cc1,+,.,.,.,.,.,.,.,.
O=S(=O)(c1ccc(Br)s1)N1CCN(c2ccccc2)CC1,+,.,.,.,32,.,.,.,.
COC(=O)CCC(=O)COc1ccccc1C#N,.,.,.,.,.,.,/,/,/
O=C1Nc2ccccc2OCc2c1cccc2[N+](=O)[O-],+,.,.,.,.,.,.,.,.
CCCCCN1CC(=O)N2Cc3[nH]c4ccccc4c3C[C@H]2C1=O,.,.,.,.,.,.,/,/,/
COc1cc(NC(=O)CN(C)S(=O)(=O)c2ccc(C)cc2)cc(OC)c1,+,.,.,.,.,.,.,.,.
N#Cc1c(-c2ccco2)cc(C2CC2)nc1N,+,.,.,.,.,.,.,.,.
O=C(O)CSc1c(-c2ccccc2)c2cc(Cl)ccc2[nH]c1=O,.,.,.,.,.,.,/,/,/
CCc1ccc(Nc2nnc(SCC(=O)Nc3cccc(S(=O)(=O)NC4=NCCCCC4)c3)s2)cc1,.,.,.,.,.,.,/,/,/
CCCC(=NCc1ccccc1)C1=C(O)C(C(=O)OC)C(C)(C)CC1=O (stereo unspecified),.,.,.,.,.,.,/,/,/
O=C(CCl)NCCN1C(=O)S/C(=C\c2cccnc2)C1=O,+,62,.,.,.,.,53,.,.
CCOC(=O)CNC(=S)N(Cc1cccs1)C1CCCC1,.,.,.,.,.,.,/,/,/
CCC(CC)C(=O)c1c[nH]c(C(=O)NCc2ccco2)c1,.,.,.,.,.,.,/,/,/
Cc1ccc(-c2cc3c(N=O)c4ccccc4c-3n[nH]2)cc1,+,.,.,.,.,.,.,.,.
O=C(O)c1cccc2c1C(=O)c1ccccc1-2,.,.,.,.,.,.,/,/,/
O=C(Cn1c2ccccc2c(=O)c2ccccc21)N/N=C/c1cc([N+](=O)[O-])ccc1N1CCCCCC1,+,.,.,.,.,.,.,.,.
COCCn1c(SCc2nc3scc(-c4ccc(Cl)cc4)c3c(=O)[nH]2)nnc1-c1cccc(C)c1,+,.,.,.,.,.,.,.,.
CCOC(=O)c1c(NC(=O)C(C)OC(=O)c2ccc(NC(=O)CC#N)cc2)sc2c1CCCC2 (stereo unspecified),+,.,.,.,.,.,.,.,.
Cn1nc(C(C)(C)C)cc1C(=O)N1CCCC(C)(C(=O)NS(=O)(=O)C2CC2)C1 (stereo unspecified),.,.,/,/,.,/,/,/,/
CN1/C(=C/C(=O)c2nc(S(C)(=O)=O)ncc2Cl)C(C)(C)c2ccccc21,+,.,.,.,.,.,.,.,.
CCOC(=O)C1=NN(C(=O)COc2ccccc2)C(O)(c2ccc(Cl)cc2)C1 (stereo unspecified),.,.,.,.,.,.,/,/,/
Fc1cnc(N2CCN(c3ccccc3)CC2)nc1N1CCN(c2ccccc2)CC1,.,.,.,.,.,.,/,/,/
SMILES,Rpn11 inh,CSN inh,TPT1 inhibitor,CRFBP-R2 block,HNF4A DNA FP,CRFBP-R2 agonist,Rpn11 inh conf,MMP-2 inh,Thrombin FP
CCOc1cc(/C=C2\SC(=S)N(NS(=O)(=O)c3ccc(C)cc3)C2=O)ccc1O,+,.,.,.,.,.,69.2,.,56.7
CCN(CC)c1nc(C#N)nc(N(CC)CC)n1,.,.,/,.,.,.,/,/,/
CC(c1nnc(SCC(=O)NC(=O)NCc2ccco2)n1-c1ccc(Cl)cc1)N(C)C (stereo unspecified),.,.,.,.,.,.,/,/,/
N=c1c(C(=O)NC2CCCCC2)cc2c(=O)n3ccccc3nc2n1Cc1ccc(F)cc1,+,.,.,.,.,.,.,.,.
CC(C)N1CCc2c(sc(NC(=O)c3ccco3)c2C(N)=O)C1,.,.,.,.,.,.,/,/,/
CN(CCO)c1ccc(C=NNc2ccc([N+](=O)[O-])cc2S(=O)(=O)Nc2ccccc2C(=O)O)cc1,+,.,/,.,47.2,.,72.9,.,.
NC(=O)c1ccccc1OCC(=O)NC12CC3CC(CC(C3)C1)C2,.,.,.,.,.,.,/,/,/
COc1ccc(NC(=O)CN(C)S(=O)(=O)c2ccc(Cl)cc2)c([N+](=O)[O-])c1,+,.,.,.,.,.,.,.,.
CCc1ccc(-n2c(O)c(C=NCCN(CC)CC)c(=O)[nH]c2=O)cc1,+,35.2,/,.,.,.,.,.,.
COc1ccc(Br)cc1C(=O)Nc1cccc(-c2nnc(-c3ccco3)o2)c1,+,115,.,.,49,.,.,.,.
CCOc1ccccc1N1CCN(Cc2cccc(OC)c2O)CC1,.,.,.,.,.,.,/,/,/
COCCOC(=O)C1=C(C)Nc2ncnn2C1c1ccc(F)cc1 (stereo unspecified),.,.,.,.,.,.,/,/,/
CC(C)(C)OC(=O)[C@H](Cc1ccccc1)NC(=O)c1ncn2c1c(=O)[nH]c1ccc(Br)cc12,+,.,/,.,.,.,.,.,.
COc1ccc(N2CCN(C(=O)c3cn(CC4CCCCC4)nn3)CC2)cc1,.,.,.,.,.,.,/,/,/
CCc1ccc2cc(C)cnc2n1,.,.,/,/,.,/,/,/,/
CC(C)N(Cc1ccccc1)S(=O)(=O)c1cccs1,.,.,.,.,.,.,/,/,/
Cn1c(=O)oc2cc(S(=O)(=O)N3CCN(c4ccc(F)cc4)CC3)ccc21,+,.,.,.,.,.,.,.,.
